The structures appear in SMILES notation. The source made the active and inactive calls. The rule behind the calls is not given here.

This is an account of results in ChEMBL document CHEMBL5653630, “Activation of the p53-MDM4 regulatory axis defines the anti-tumour response to PRMT5 inhibition through its role in regulating cellular splicing” (Sci Rep, 2018).

One assay concerns MHH-PREB-1. As to the kind of experiment: Antiproliferative activity against human MHH-PREB-1 cells assessed as cell growth inhibition incubated for 10 days. The format is functional. Conditions: MHH-PREB-1, 240 h, time 10 day.
A further assay deals with SNU-16. As to the kind of experiment: Antiproliferative activity against human SNU-16 cells assessed as cell growth inhibition incubated for 10 days. The format is functional. Conditions: SNU-16, 240 h, time 10 day.
For the next assay, the system named is BV-173. As to the kind of experiment: Antiproliferative activity against human BV-173 cells assessed as cell growth inhibition incubated for 10 days. The format is functional. Conditions: BV-173, 240 h, time 10 day. The method, boiled down:
(§1)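 Cells kept in RPMI-1640 with 10% FBS, 2 mM L-alanyl-L-glutamine and 1 mM Na pyruvate (or a special medium) at 37°C, 5% CO2. Compound added 24 h after seeding, 10 concentrations in 3.16-fold dilution, 0.1% DMSO final. Medium replaced and cells re-dosed at 168 h; 240 h incubation. Nuclei fixed, dye-stained and imaged. gIC50 = growth midway between untreated and time-zero cell counts, from a 4-parameter fit.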

In the next assay the test system is HT. As to the kind of experiment: Antiproliferative activity against human HT cells assessed as cell growth inhibition incubated for 10 days. Type of assay: functional. The settings on record: 240 h, time 10 day. The method, boiled down:
(§2)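 Outsourced panel run in 384-well plates. Cells were grown in RPMI-1640/10% FBS or a special medium at 37°C, 5% CO2. Compound was added 24 h after seeding as a 10-point, 3.16-fold series in 0.1% DMSO. Medium was refreshed and cells re-dosed at 168 h, with a time-zero plate kept. At 240 h cells were fixed, nuclei stained and imaged. gIC50 is growth midway between untreated and time zero, from a 4-parameter fit.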

A further assay concerns J-RT3-T3-5. As to the kind of experiment: Antiproliferative activity against human J-RT3-T3-5 cells assessed as cell growth inhibition incubated for 10 days. Type of assay: functional. The settings on record: J-RT3-T3-5, 240 h, time 10 day. The gist of the method: (§3)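 Eurofins-panel 10-day assay in 384-well plates. Cells grown in RPMI-1640 with 10% FBS, 2 mM L-alanyl-L-glutamine and 1mM Na pyruvate, or a special medium, at 37°C in 5% CO₂. Compound added 24 h after seeding, 10-point 3.16-fold series in 0.1% DMSO. Medium replaced and compound re-dosed at 168 h. Nuclei fixed and stained after 240 h, then imaged to give a relative cell count. gIC50 is the concentration giving growth midway between untreated and time-zero counts, from a 4-parameter fit.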

The next assay has as its system SK-OV-3. As to the kind of experiment: Antiproliferative activity against human SK-OV-3 cells assessed as cell growth inhibition incubated for 10 days. Type of assay: functional. The settings on record: SK-OV-3, 240 h, time 10 day.
For a further assay, the system named is HepG2. Briefly: Antiproliferative activity against human HepG2 cells assessed as cell growth inhibition incubated for 10 days. The settings on record: HepG2, 240 h, time 10 day. Type of assay: functional. The gist of the method:
as §2

The subject of another assay is DOHH-2. As to the kind of experiment: Antiproliferative activity against human DOHH-2 cells assessed as cell growth inhibition incubated for 10 days. Type of assay: functional. The settings on record: DOHH-2, 240 h, time 10 day. The gist of the method:
as §2

For the next assay, the system named is CAPAN-1. As to the kind of experiment: Antiproliferative activity against human CAPAN-1 cells assessed as cell growth inhibition incubated for 10 days. Type of assay: functional. The settings on record: CAPAN-1, 240 h, time 10 day. The method, boiled down:
as §1

The test system of a further assay is SW1088. Briefly: Antiproliferative activity against human SW1088 cells assessed as cell growth inhibition incubated for 10 days. Type of assay: functional. Conditions: SW1088, 240 h, time 10 day.
The next assay relates to CRO-AP2. Briefly: Antiproliferative activity against human CRO-AP2 cells assessed as cell growth inhibition incubated for 10 days. The format is functional. Conditions: CRO-AP2, 240 h, time 10 day. The method, boiled down:
as §2

Assay [1] has as its target Protein arginine N-methyltransferase 5 (Homo sapiens) (UniProt O14744). As to the kind of experiment: Inhibition of PRMT5 in human Z138 cells assessed as full length MDM4 splicing at 200 to 1000 nM incubated for 3 days by RT-PCR analysis. The format is cell-based. Conditions: dose 200-1000 nM, time 3.0 day.
The next assay has as its system CAL-27. As to the kind of experiment: Antiproliferative activity against human CAL-27 cells assessed as cell growth inhibition incubated for 10 days. The format is functional. The settings on record: CAL-27, 240 h, time 10 day. The gist of the method: as §1
The test system of the next assay is HuP-T4. Briefly: Antiproliferative activity against human HuP-T4 cells assessed as cell growth inhibition incubated for 10 days. Type of assay: functional. The settings on record: HuP-T4, 240 h, time 10 day. The gist of the method: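 Cells grown at 37°C under 5% CO2 in RPMI-1640 with 10% FBS, 2 mM L-alanyl-L-glutamine and 1 mM pyruvate (or a special medium), then seeded in 384-well plates. Compound was added 24 h later as a 10-point, 3.16-fold series in 0.1% DMSO final. Medium was replaced and cells re-dosed at 168 h; 240 h total. Nuclear-dye imaging gave cell counts, with a time-zero plate. gIC50 is growth halfway to time zero, from a 4-parameter fit.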

A further assay deals with WI-38. Briefly: Antiproliferative activity against human WI-38 cells assessed as cell growth inhibition incubated for 10 days. Type of assay: functional. The settings on record: WI-38, 240 h, time 10 day.
In a further assay the test system is SH-4. Briefly: Antiproliferative activity against human SH-4 cells assessed as cell growth inhibition incubated for 10 days. The settings on record: SH-4, 240 h, time 10 day. The format is functional.
In the next assay the test system is COLO 320. Briefly: Antiproliferative activity against human COLO 320 cells assessed as cell growth inhibition incubated for 10 days. Type of assay: functional. The settings on record: COLO 320, 240 h, time 10 day. The gist of the method:
as §1

The subject of the next assay is U-2940. Briefly: Antiproliferative activity against human U-2940 cells assessed as reduction in cell viability. Type of assay: functional, cell-based.
A further assay deals with A 172. Briefly: Antiproliferative activity against human A-172 cells assessed as cell growth inhibition incubated for 10 days. The settings on record: A 172, 240 h, time 10 day. Type of assay: functional. The gist of the method: as §1
Assay [2] deals with Protein arginine N-methyltransferase 5 (Homo sapiens) (UniProt O14744). Briefly: Inhibition of PRMT5 in human Z138 cells assessed as MDM4 splicing at 8 to 1000 nM incubated for 3 days by RT-PCR analysis. The format is cell-based. The settings on record: dose 8-1000 nM, time 3.0 day.
Another assay has as its system SK-MEL-1. Briefly: Antiproliferative activity against human SK-MEL-1 cells assessed as cell growth inhibition incubated for 10 days. The format is functional. Conditions: SK-MEL-1, 240 h, time 10 day.
Assay [3] in a line: Antiproliferative activity against human KHOS-240S cells assessed as cell growth inhibition incubated for 10 days. Type of assay: functional. The settings on record: 240 h, time 10 day. The gist of the method:
as §3

For the next assay, the system named is MC-IXC. As to the kind of experiment: Antiproliferative activity against human MC-IXC cells assessed as cell growth inhibition incubated for 10 days. Conditions: 240 h, time 10 day. Type of assay: functional.
The test system of assay [4] is MDA-MB-468. Briefly: Induction of cell cycle arrest in human MDA-MB-468 cells assessed as increase in sub-2n cell population measured upto 5000 nM measured for 7 to 10 days by propidium iodide staining based flow cytometric analysis. Type of assay: functional. The settings on record: time 7-10 day.
Assay [5] deals with Z-138. As to the kind of experiment: In vivo inhibition of PRMT5 in human Z138 cells xenografted in po dosed mouse assessed as reduction in SDMA level measured for 7 days. The format is functional, organism-based. The settings on record: dose 0.2-100 mg/kg, time 7.0 day.
The target in assay [6] is E3 ubiquitin-protein ligase Mdm2 (Homo sapiens) (UniProt Q00987). As to the kind of experiment: In vivo inhibition of PRMT5 in human Z138 cells xenografted in mouse assessed as increase in MDM2 expression at 100 mg/kg, po BID measured for 7 days. The format is functional, organism-based. Conditions: Z-138, time 7.0 day.
The subject of assay [7] is Z-138. As to the kind of experiment: Induction of cell cycle arrest in human Z138 cells assessed as decrease in 4n cell population measured upto 1000 nM measured for 2 to 5 days by propidium iodide staining based flow cytometric analysis. Conditions: time 2-5 day. The format is functional.
The test system of assay [8] is MDA-MB-468. Briefly: Induction of cell cycle arrest in human MDA-MB-468 cells assessed as decrease in 2n cell population measured upto 5000 nM measured for 2 to 7 days by propidium iodide staining based flow cytometric analysis. The format is functional. The settings on record: time 2-7 day.

Protein arginine N-methyltransferase 5 (Homo sapiens), sequence (O14744 whole entry): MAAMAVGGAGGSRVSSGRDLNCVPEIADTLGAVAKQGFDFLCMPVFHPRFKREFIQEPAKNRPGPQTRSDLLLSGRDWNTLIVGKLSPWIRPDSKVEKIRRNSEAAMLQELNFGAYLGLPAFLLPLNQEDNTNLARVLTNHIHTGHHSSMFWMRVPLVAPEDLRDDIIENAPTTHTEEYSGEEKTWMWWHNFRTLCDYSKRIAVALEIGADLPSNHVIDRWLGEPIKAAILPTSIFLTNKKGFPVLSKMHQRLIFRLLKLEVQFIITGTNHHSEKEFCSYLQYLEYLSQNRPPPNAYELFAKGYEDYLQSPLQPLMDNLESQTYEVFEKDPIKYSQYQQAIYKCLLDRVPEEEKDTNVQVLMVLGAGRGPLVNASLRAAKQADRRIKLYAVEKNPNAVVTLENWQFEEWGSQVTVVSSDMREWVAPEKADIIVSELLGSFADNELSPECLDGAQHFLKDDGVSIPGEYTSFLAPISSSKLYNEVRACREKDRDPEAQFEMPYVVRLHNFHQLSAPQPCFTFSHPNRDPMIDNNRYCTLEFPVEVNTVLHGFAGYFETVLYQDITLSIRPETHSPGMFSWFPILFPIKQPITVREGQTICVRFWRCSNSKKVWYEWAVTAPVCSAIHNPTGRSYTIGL
E3 ubiquitin-protein ligase Mdm2 (Homo sapiens), sequence (Q00987 whole entry, looked up): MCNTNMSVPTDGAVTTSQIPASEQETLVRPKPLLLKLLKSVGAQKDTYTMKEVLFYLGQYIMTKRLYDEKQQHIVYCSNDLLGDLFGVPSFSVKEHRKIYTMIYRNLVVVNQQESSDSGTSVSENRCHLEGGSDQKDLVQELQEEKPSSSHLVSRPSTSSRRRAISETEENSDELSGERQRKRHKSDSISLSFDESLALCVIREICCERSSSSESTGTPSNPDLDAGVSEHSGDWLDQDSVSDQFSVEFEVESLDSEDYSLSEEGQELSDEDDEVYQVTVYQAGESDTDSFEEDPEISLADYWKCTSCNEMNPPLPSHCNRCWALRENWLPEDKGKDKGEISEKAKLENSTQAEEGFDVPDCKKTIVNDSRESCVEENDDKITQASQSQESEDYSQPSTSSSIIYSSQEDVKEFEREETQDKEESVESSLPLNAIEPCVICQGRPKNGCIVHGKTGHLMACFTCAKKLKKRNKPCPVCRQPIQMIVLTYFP

For `O=C(NC[C@H](O)CN1CCc2ccccc2C1)c1ccnc(NC2CCC2)c1`, the GI50 is 10000 nM with MHH-PREB-1; 34.4 nM in the assay with SNU-16; 10.6 nM with BV-173; 206 nM in the assay with HT; 43.2 nM with J-RT3-T3-5; 52.6 nM in the assay with SK-OV-3. For the same compound, the 50% growth inhibitory concentration (GI50) with HepG2 is 214 nM; in the assay with DOHH-2, 157 nM; in the assay on CAPAN-1 it was 370 nM; in the assay on SW1088 it was 40.5 nM; in the assay on CRO-AP2, 250 nM; with CAL-27 it was 103 nM. Moreover, the GI50 in the assay on HuP-T4 was determined as 84.9 nM; in the assay on WI-38 it was 18.5 nM; in the assay with SH-4, 75.2 nM; with COLO 320, 80.3 nM; in the assay on A 172, 29.6 nM; with SK-MEL-1, 38.7 nM. The GI50 in assay [3] came out at 124 nM; in the assay on MC-IXC, 615 nM. The inhibition result in assay [1] and in assay [2] was “Active” in each case. Also, the result in the assay on U-2940 was Active.
On to `CC(=O)N1CCC(Nc2cc(C(=O)NC[C@H](O)CN3CCc4ccccc4C3)ncn2)CC1` [PEMRAMETOSTAT], for which the outcome in the assay with MDA-MB-468 [4] and in the assay on Z-138 [7] was Active. Moreover, the inhibition result in the assay with Z-138 [5] was “Dose-Dependent Effect”. Besides, the inhibition entry in assay [6] was “Active”. Besides, in the assay on MDA-MB-468 [8], the outcome was inactive.
